≈ marks a conversion by molar mass, not a printed value. Each block holds one molecule with its values, some of them ahead of it. Calls of active or inactive are those of the source. The rule behind the calls is not given here.
Columns and labels:
P2Y purinoceptor 14 [1] = molecular target: T1, P2Y purinoceptor 14 (Homo sapiens, UniProt Q15391); assay: Inhibition of MRS4174 binding to human P2Y14R expressed in CHO cells pre-incubated for 30 mins before MRS4174 addition and further incubated for 30 mins at pH 7.4 by flow cytomtery based competitive fluorescence assay; format: cell-based
T1 sequence (Q15391 whole entry): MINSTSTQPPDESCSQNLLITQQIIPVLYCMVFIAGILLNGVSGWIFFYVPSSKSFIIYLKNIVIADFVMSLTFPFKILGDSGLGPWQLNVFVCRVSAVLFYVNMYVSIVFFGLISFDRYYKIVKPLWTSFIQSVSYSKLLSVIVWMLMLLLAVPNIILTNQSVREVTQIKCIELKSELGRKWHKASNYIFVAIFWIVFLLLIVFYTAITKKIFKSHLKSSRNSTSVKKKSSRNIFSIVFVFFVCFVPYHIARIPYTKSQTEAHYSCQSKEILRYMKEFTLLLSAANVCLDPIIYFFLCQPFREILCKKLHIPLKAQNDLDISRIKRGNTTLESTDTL

D(1B) dopamine receptor = D(1B) dopamine receptor (Homo sapiens, UniProt P21918); assay: Binding affinity to dopamine D5 receptor (unknown origin)
D(1B) dopamine receptor, sequence (P21918 whole entry): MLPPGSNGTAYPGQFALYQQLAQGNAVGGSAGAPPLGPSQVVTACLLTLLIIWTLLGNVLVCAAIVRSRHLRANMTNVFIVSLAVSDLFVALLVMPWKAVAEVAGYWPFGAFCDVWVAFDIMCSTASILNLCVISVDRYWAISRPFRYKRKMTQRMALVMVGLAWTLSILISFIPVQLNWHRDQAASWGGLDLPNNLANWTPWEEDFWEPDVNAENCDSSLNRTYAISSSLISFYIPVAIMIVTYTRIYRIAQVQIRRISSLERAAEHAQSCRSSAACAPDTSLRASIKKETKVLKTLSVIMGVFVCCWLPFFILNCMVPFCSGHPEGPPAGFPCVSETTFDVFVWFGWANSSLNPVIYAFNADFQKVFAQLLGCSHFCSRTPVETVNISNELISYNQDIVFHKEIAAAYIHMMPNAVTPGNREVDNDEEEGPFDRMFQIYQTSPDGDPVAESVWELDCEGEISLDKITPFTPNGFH

Translocator protein = Translocator protein (Homo sapiens, UniProt P30536); assay: Binding affinity to TSPO receptor (unknown origin)
Translocator protein, sequence (P30536 whole entry): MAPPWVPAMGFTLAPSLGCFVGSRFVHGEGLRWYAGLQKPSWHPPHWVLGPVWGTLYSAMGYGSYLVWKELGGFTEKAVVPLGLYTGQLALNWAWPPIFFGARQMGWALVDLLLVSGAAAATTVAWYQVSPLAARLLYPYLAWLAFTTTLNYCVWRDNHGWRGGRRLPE

[2] = Aqueous solubility at pH 7.4 by pION method; format: physicochemical; details: buffer
Method in brief: (§1)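 Equilibrium aqueous solubility measured by the pION method at pH 4.0 and at pH 7.4, in μg/mL; mean ± SD.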

[3] = Aqueous solubility at pH 4 by pION method; format: physicochemical; details: buffer; method in brief: as §1
Mus musculus = assay: Antiasthmatic activity in Aspergillus oryzae protease-mediated C57BL/6J mouse model of allergic asthma assessed as reduction in eosinophil infiltration in bronchoalveolar lavage fluid at 10 mg/kg, ip dosed 30 mins before OVA aerosol challenge and measured 2 days post-challenge by cell differential count assay; format: functional, organism-based
P2Y purinoceptor 14 [4] = molecular target: T2, P2Y purinoceptor 14 (Mus musculus, UniProt Q9ESG6); assay: Inhibition of MRS4174 binding to mouse P2Y14R expressed in HEK293 cells pre-incubated for 30 mins before MRS4174 addition and further incubated for 30 mins by flow cytomtery based competitive fluorescence assay; format: cell-based
T2 sequence (Q9ESG6 whole entry): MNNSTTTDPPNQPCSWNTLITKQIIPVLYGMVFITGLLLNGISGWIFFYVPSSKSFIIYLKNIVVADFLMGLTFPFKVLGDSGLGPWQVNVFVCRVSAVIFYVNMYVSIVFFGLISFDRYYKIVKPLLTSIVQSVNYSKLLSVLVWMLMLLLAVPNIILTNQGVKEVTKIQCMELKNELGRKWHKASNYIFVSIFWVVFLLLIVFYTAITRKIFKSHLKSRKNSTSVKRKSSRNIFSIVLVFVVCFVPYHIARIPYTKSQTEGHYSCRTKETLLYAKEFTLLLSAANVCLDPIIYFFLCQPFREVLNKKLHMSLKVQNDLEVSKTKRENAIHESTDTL
Method in brief: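 Competitive whole-cell binding in HEK293 cells stably expressing N-terminally HA-tagged mouse P2Y14R, grown in a 24-well plate to 80–90% confluency. Antagonist given at 1 nM–100 μM in serum-containing EMEM for 30 min at 37 °C, then tracer added at 20 nM final for 30 min.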

[5] = Lipophilicity, change in Constant K of the compound by RP-HPLC analysis relative to PPTN; format: physicochemical
Method in brief: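 Lipophilicity taken from reversed-phase HPLC retention time on a C18 column. Elution used a 20 min gradient of 10 to 100% acetonitrile in 10 mM triethylammonium acetate. Reported as Δk against the reference antagonist.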

[6] = Unbound fraction in human plasma; format: ADME, cell-free
Method in brief: (§2)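 Plasma protein binding measured at 10 μM compound in human and mouse plasma, expressed as percent unbound (mean ± SD). Verapamil and warfarin were positive controls.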

[7] = Unbound fraction in mouse plasma; format: ADME, cell-free; method in brief: as §2
[8] = molecular target: Delta-type opioid receptor (Homo sapiens, UniProt P41143); assay: Binding affinity to DOR (unknown origin)
Delta-type opioid receptor, sequence (P41143 whole entry): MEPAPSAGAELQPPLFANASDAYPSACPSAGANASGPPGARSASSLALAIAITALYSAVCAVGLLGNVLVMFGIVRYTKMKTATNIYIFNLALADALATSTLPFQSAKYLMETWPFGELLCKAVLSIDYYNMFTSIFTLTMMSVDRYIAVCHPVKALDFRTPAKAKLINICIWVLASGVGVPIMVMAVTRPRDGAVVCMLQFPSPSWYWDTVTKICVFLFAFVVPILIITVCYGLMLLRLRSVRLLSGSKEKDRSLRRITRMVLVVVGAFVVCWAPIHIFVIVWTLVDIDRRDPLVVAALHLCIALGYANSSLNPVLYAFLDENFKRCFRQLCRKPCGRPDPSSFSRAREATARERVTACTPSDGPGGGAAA

[9] = Binding affinity to sigma 2 receptor (unknown origin); design: species or system Homo sapiens
[10] = molecular target: Sigma non-opioid intracellular receptor 1 (Homo sapiens, UniProt Q99720); assay: Binding affinity to sigma 1 receptor (unknown origin)
Sigma non-opioid intracellular receptor 1, sequence (Q99720 whole entry): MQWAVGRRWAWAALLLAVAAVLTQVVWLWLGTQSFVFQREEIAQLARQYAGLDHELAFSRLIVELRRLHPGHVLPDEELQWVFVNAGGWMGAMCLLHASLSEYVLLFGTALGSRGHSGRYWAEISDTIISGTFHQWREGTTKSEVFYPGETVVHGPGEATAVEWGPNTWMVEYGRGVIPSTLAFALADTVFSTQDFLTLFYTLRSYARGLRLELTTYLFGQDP

Cannabinoid receptor 1 [11] = molecular target: T3, Cannabinoid receptor 1 (Homo sapiens, UniProt P21554); assay: Agonist activity at CB1 receptor (unknown origin)
T3 sequence (P21554 whole entry): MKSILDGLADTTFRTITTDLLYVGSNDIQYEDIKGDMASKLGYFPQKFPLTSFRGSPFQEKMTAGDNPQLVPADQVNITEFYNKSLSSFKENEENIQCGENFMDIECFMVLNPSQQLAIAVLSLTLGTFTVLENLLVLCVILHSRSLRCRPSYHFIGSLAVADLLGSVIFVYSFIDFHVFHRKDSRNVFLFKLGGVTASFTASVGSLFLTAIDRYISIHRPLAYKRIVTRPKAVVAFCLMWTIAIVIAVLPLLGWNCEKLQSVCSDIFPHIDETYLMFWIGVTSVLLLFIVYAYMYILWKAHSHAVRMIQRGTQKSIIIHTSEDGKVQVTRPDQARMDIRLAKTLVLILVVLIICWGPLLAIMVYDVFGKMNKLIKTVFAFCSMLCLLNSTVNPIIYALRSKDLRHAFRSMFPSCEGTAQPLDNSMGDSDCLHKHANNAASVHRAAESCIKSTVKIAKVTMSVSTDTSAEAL
Method in brief: (§3)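 Tested through the Psychoactive Drug Screening Program as functional agonist and antagonist at CB1 and CB2 cannabinoid receptors, with an upper test concentration of 10 μM.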

Cannabinoid receptor 1 [12] = molecular target: T3, Cannabinoid receptor 1; assay: Antagonist activity at CB1 receptor (unknown origin); method in brief: as §3
Cannabinoid receptor 2 [13] = molecular target: T4, Cannabinoid receptor 2 (Homo sapiens, UniProt P34972); assay: Agonist activity at CB2 receptor (unknown origin); method in brief: as §3
T4 sequence (P34972 whole entry): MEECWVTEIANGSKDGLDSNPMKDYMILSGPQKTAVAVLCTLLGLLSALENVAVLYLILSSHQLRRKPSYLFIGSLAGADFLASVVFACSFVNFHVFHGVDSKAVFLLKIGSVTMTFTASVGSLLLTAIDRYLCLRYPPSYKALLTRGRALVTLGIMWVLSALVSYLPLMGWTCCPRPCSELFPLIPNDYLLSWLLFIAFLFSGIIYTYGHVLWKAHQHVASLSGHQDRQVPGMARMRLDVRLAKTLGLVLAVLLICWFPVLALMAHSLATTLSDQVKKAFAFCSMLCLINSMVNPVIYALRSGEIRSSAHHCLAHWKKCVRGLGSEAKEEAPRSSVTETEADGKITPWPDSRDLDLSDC

Cannabinoid receptor 2 [14] = molecular target: T4, Cannabinoid receptor 2; assay: Antagonist activity at CB2 receptor (unknown origin); method in brief: as §3

SMILES: C#CCCCCN1CCC(c2ccc(-c3cc(C(=O)O)cc4cc(-c5ccc(C(F)(F)F)cc5)ccc34)cc2)CC1
Activity (Mus musculus): Active

SMILES: O=C(O)c1cc(-c2ccc(C3CCNCC3)cc2)cc(-n2cc(-c3ccc(C(F)(F)F)cc3)nn2)c1
Activity (Mus musculus): inactive

SMILES: O=C(O)c1cc(-c2ccc(C34CCNCC3C4(F)F)cc2)cc(-n2cc(-c3ccc(C(F)(F)F)cc3)nn2)c1 (configuration not stated)
IC50 (P2Y purinoceptor 14 [1]): 639 nM

SMILES: C[N+]12CCC(c3ccc(-c4cc(C(=O)O)cc5cc(-c6ccc(C(F)(F)F)cc6)ccc45)cc3)(CC1)CC2
IC50 (P2Y purinoceptor 14 [1]): 38.3 nM
IC50 (P2Y purinoceptor 14 [4]): 56.3 nM
solubility [2]: 1.72 µg/mL
solubility [3]: 2.24 µg/mL
fold change (FC) [5]: 0.24
Fu [6]: 1.13%
Fu [7]: 0.94%

SMILES: NC(=O)c1ccc(-c2cc(C(=O)O)cc(-c3cn(-c4ccc(C(F)(F)F)cc4)nn3)c2)cc1
Ki [8]: 2480 nM
Ki [9]: 2910 nM
Ki [10]: 500 nM

Now from value to molecule, other results behind:

IC50 (P2Y purinoceptor 14 [1]): > 100000 nM
SMILES: NC(=O)c1cc(-c2ccc(C3CCNCC3)cc2)cc(-n2cc(-c3ccc(C(F)(F)F)cc3)nn2)c1

Ki (D(1B) dopamine receptor): 4380 nM
Ki (Translocator protein): 510 nM
solubility [2]: 2.32 µg/mL (≈ 4.48 µM)
solubility [3]: 0.09 µg/mL (≈ 0.174 µM)
SMILES: CC(=O)N1CCC(c2ccc(-c3cc(C(=O)O)cc4cc(-c5ccc(C(F)(F)F)cc5)ccc34)cc2)CC1
Activity (Mus musculus): Active

Ki [8]: 3790 nM
EC50 (Cannabinoid receptor 1 [11]): > 10000 nM
EC50 (Cannabinoid receptor 1 [12]): > 10000 nM
EC50 (Cannabinoid receptor 2 [13]): > 10000 nM
EC50 (Cannabinoid receptor 2 [14]): > 10000 nM
Fu [6]: 1.25%
Fu [7]: 1.33%
SMILES: O=C(O)c1cc(-c2ccc(C3CCNCC3)cc2)cc(-c2cn(-c3ccc(C(F)(F)F)cc3)nn2)c1
Activity (Mus musculus): Active
